Experimental data taken from ChEMBL document CHEMBL1649395, “Synthesis and antibacterial activity of novel ketolides with 11,12-sulfur contained aryl alkyl side chains” (2011).
Converted amounts (≈) assume the structure as drawn.

Tests used:
Type in all cases: functional
Staphylococcus aureus [1] = assay: Antibacterial activity against methicillin-susceptible Staphylococcus aureus ATCC 29213 by broth microdilution method
In short: (§1)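 Strains were ATCC reference strains or clinical isolates from China's national antimicrobial resistance surveillance network (MOHNARIN). In vitro activity was measured by broth microdilution following NCCLS recommendations. Results are reported as minimum inhibitory concentration (MIC) in mg/L.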

Staphylococcus aureus [2] = assay: Antibacterial activity against methicillin-susceptible Staphylococcus aureus ANS46 by broth microdilution method; in short: as §1
[3] = tested on: Staphylococcus epidermidis; assay: Antibacterial activity against methicillin-susceptible Staphylococcus epidermidis 07C134 by broth microdilution method
In short: (§2)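 Clinical isolates were supplied by China's Ministry of Health National Antimicrobial Resistance Investigation Net (MOHNARIN). Activity was reported as minimum inhibitory concentration (MIC), determined by broth microdilution following NCCLS recommendations.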

[4] = tested on: Staphylococcus epidermidis; assay: Antibacterial activity against methicillin-susceptible Staphylococcus epidermidis 07T202 by broth microdilution method; in short: as §1
[5] = tested on: Staphylococcus epidermidis; assay: Antibacterial activity against methicillin-resistant Staphylococcus epidermidis 07R066 by broth microdilution method; in short: as §2
[6] = tested on: Staphylococcus epidermidis; assay: Antibacterial activity against methicillin-resistant Staphylococcus epidermidis 07A066 by broth microdilution method; in short: as §2
Streptococcus pyogenes [7] = assay: Antibacterial activity against erythromycin-susceptible Streptococcus pyogenes 07U084 by broth microdilution method; in short: as §1
Streptococcus pyogenes [8] = assay: Antibacterial activity against erythromycin-susceptible Streptococcus pyogenes 07U086 by broth microdilution method; in short: as §1
Streptococcus pneumoniae [9] = assay: Antibacterial activity against erythromycin-susceptible Streptococcus pneumoniae ATCC 49619 by broth microdilution method; in short: as §1
Haemophilus influenzae [10] = assay: Antibacterial activity against erythromycin-susceptible Haemophilus influenzae ATCC 49247 by broth microdilution method; in short: as §1
Haemophilus influenzae [11] = assay: Antibacterial activity against erythromycin-susceptible Haemophilus influenzae 07O114 by broth microdilution method; in short: as §1
Haemophilus influenzae [12] = assay: Antibacterial activity against erythromycin-susceptible Haemophilus influenzae 07O339 by broth microdilution method; in short: as §1
Haemophilus influenzae [13] = assay: Antibacterial activity against erythromycin-susceptible Haemophilus influenzae 07O394 by broth microdilution method; in short: as §1
Streptococcus pneumoniae [14] = assay: Antibacterial activity against erythromycin-susceptible Streptococcus pneumoniae 07H252 by broth microdilution method; in short: as §1
Streptococcus pyogenes [15] = assay: Antibacterial activity against erythromycin-resistant Streptococcus pyogenes 03-233 by broth microdilution method; in short: as §2
Streptococcus pyogenes [16] = assay: Antibacterial activity against erythromycin-resistant Streptococcus pyogenes 01-533 by broth microdilution method; in short: as §2
Streptococcus pneumoniae [17] = assay: Antibacterial activity against erythromycin-resistant Streptococcus pneumoniae 07D201 by broth microdilution method; in short: as §2
Streptococcus pneumoniae [18] = assay: Antibacterial activity against erythromycin-resistant Streptococcus pneumoniae 07P390 by broth microdilution method; in short: as §2

Row | SMILES | MIC (Staphylococcus aureus [1]) [µg/mL] | MIC (Staphylococcus aureus [2]) [µg/mL] | MIC [3] [µg/mL] | MIC [4] [µg/mL] | MIC [5] [µg/mL] | MIC [6] [µg/mL] | MIC (Streptococcus pyogenes [7]) [µg/mL] | MIC (Streptococcus pyogenes [8]) [µg/mL] | MIC (Streptococcus pneumoniae [9]) [µg/mL] | MIC (Haemophilus influenzae [10]) [µg/mL] | MIC (Haemophilus influenzae [11]) [µg/mL] | MIC (Haemophilus influenzae [12]) [µg/mL] | MIC (Haemophilus influenzae [13]) [µg/mL] | MIC (Streptococcus pneumoniae [14]) [µg/mL] | MIC (Streptococcus pyogenes [15]) [µg/mL] | MIC (Streptococcus pyogenes [16]) [µg/mL] | MIC (Streptococcus pneumoniae [17]) [µg/mL] | MIC (Streptococcus pneumoniae [18]) [µg/mL]
1 | CC[C@H]1OC(=O)[C@H](C)C(=O)[C@H](C)[C@@H](O[C@@H]2O[C@H](C)C[C@H](N(C)C)[C@H]2O)[C@@](C)(OC)C[C@@H](C)C(=O)/C(C)=C/[C@]1(C)OC(=O)NCCCSc1nc2cc([N+](=O)[O-])ccc2[nH]1 | 1 (≈ 1.18 µM) | > 16 | 1 (≈ 1.18 µM) | > 16 | 1 (≈ 1.18 µM) | 1 (≈ 1.18 µM) | 0.125 (≈ 0.147 µM) | 0.125 (≈ 0.147 µM) | 0.125 (≈ 0.147 µM) | 16 (≈ 18.9 µM) | 16 (≈ 18.9 µM) | > 16 | > 16 |  |  |  |  | 
2 | CCCc1cnc(SCCCN2C(=O)O[C@]3(C)[C@@H](CC)OC(=O)[C@H](C)C(=O)[C@H](C)[C@@H](O[C@@H]4O[C@H](C)C[C@H](N(C)C)[C@H]4O)[C@@](C)(OC)C[C@@H](C)C(=O)[C@H](C)[C@@H]23)nc1 | 0.5 (≈ 0.62 µM) | > 16 | 0.5 (≈ 0.62 µM) | > 16 | 0.5 (≈ 0.62 µM) | 1 (≈ 1.24 µM) | 0.125 (≈ 0.155 µM) | 0.125 (≈ 0.155 µM) | 0.125 (≈ 0.155 µM) | 16 (≈ 19.8 µM) | 16 (≈ 19.8 µM) | 16 (≈ 19.8 µM) | 16 (≈ 19.8 µM) |  |  |  |  | 
3 | CC[C@H]1OC(=O)[C@H](C)C(=O)[C@H](C)[C@@H](O[C@@H]2O[C@H](C)C[C@H](N(C)C)[C@H]2O)[C@@](C)(OC)C[C@@H](C)C(=O)[C@H](C)[C@H]2N(CCCSc3nnnn3-c3ccccc3)C(=O)O[C@]12C | 0.25 (≈ 0.301 µM) | > 32 | 0.5 (≈ 0.602 µM) | > 32 | 0.25 (≈ 0.301 µM) | 0.5 (≈ 0.602 µM) | 0.125 (≈ 0.15 µM) | 0.125 (≈ 0.15 µM) | 0.125 (≈ 0.15 µM) | 16 (≈ 19.3 µM) | 16 (≈ 19.3 µM) | 32 (≈ 38.5 µM) | 32 (≈ 38.5 µM) | 1 (≈ 1.2 µM) | > 32 | 2 (≈ 2.41 µM) | > 32 | 0.5 (≈ 0.602 µM)
4 | CC[C@H]1OC(=O)[C@H](C)C(=O)[C@H](C)[C@@H](O[C@@H]2O[C@H](C)C[C@H](N(C)C)[C@H]2O)[C@@](C)(OC)C[C@@H](C)C(=O)[C@H](C)[C@H]2N(CCCSc3nccs3)C(=O)O[C@]12C | 0.125 (≈ 0.162 µM) | > 32 | 0.125 (≈ 0.162 µM) | > 32 | 0.062 (≈ 0.0805 µM) | 0.125 (≈ 0.162 µM) | ≤ 0.016 | ≤ 0.016 | 0.031 (≈ 0.0403 µM) | 4 (≈ 5.19 µM) | 4 (≈ 5.19 µM) | 4 (≈ 5.19 µM) | 4 (≈ 5.19 µM) | 0.5 (≈ 0.649 µM) | > 32 | 0.5 (≈ 0.649 µM) | > 32 | 0.25 (≈ 0.325 µM)
5 | CC[C@H]1OC(=O)[C@H](C)C(=O)[C@H](C)[C@@H](O[C@@H]2O[C@H](C)C[C@H](N(C)C)[C@H]2O)[C@@](C)(OC)C[C@@H](C)C(=O)[C@H](C)[C@H]2N(CCCSc3nc(-c4ccccc4)cs3)C(=O)O[C@]12C | 0.5 (≈ 0.591 µM) | 32 (≈ 37.8 µM) | 0.5 (≈ 0.591 µM) | 32 (≈ 37.8 µM) | 0.5 (≈ 0.591 µM) | 0.5 (≈ 0.591 µM) | 0.25 (≈ 0.295 µM) | 0.25 (≈ 0.295 µM) | 0.25 (≈ 0.295 µM) | 16 (≈ 18.9 µM) | 32 (≈ 37.8 µM) | 32 (≈ 37.8 µM) | 32 (≈ 37.8 µM) | 0.5 (≈ 0.591 µM) | 32 (≈ 37.8 µM) | 1 (≈ 1.18 µM) | 8 (≈ 9.45 µM) | 0.25 (≈ 0.295 µM)
6 | CC[C@H]1OC(=O)[C@H](C)C(=O)[C@H](C)[C@@H](O[C@@H]2O[C@H](C)C[C@H](N(C)C)[C@H]2O)[C@@](C)(OC)C[C@@H](C)C(=O)[C@H](C)[C@H]2N(CCCSc3ccoc3C)C(=O)O[C@]12C | 0.25 (≈ 0.326 µM) | > 16 | 0.25 (≈ 0.326 µM) | > 16 | 0.25 (≈ 0.326 µM) | 0.25 (≈ 0.326 µM) | 0.125 (≈ 0.163 µM) | 0.125 (≈ 0.163 µM) | 0.031 (≈ 0.0404 µM) | 16 (≈ 20.9 µM) | 8 (≈ 10.4 µM) | 16 (≈ 20.9 µM) | 16 (≈ 20.9 µM) | 1 (≈ 1.3 µM) | > 16 | 0.5 (≈ 0.652 µM) | > 16 | 0.25 (≈ 0.326 µM)
7 | CC[C@H]1OC(=O)[C@H](C)C(=O)[C@H](C)[C@@H](O[C@@H]2O[C@H](C)C[C@H](N(C)C)[C@H]2O)[C@@](C)(OC)C[C@@H](C)C(=O)[C@H](C)[C@H]2N(CCCSc3nc4cc(OC)ccc4s3)C(=O)O[C@]12C | 0.5 (≈ 0.588 µM) | > 16 | 0.25 (≈ 0.294 µM) | 16 (≈ 18.8 µM) | 0.25 (≈ 0.294 µM) | 0.5 (≈ 0.588 µM) | 0.062 (≈ 0.0729 µM) | 0.062 (≈ 0.0729 µM) | 0.125 (≈ 0.147 µM) | 16 (≈ 18.8 µM) | 16 (≈ 18.8 µM) | 16 (≈ 18.8 µM) | 16 (≈ 18.8 µM) |  |  |  |  | 
8 | CC[C@H]1OC(=O)[C@H](C)C(=O)[C@H](C)[C@@H](O[C@@H]2O[C@H](C)C[C@H](N(C)C)[C@H]2O)[C@@](C)(OC)C[C@@H](C)C(=O)[C@H](C)[C@H]2N(CCCSc3nc(-c4ccccc4)c(-c4ccccc4)o3)C(=O)O[C@]12C | 4 (≈ 4.41 µM) | > 16 | 4 (≈ 4.41 µM) | > 16 | 4 (≈ 4.41 µM) | 2 (≈ 2.21 µM) | 0.5 (≈ 0.552 µM) | 0.5 (≈ 0.552 µM) | 1 (≈ 1.1 µM) | > 16 | > 16 | > 16 | > 16 |  |  |  |  | 
9 | CC[C@H]1OC(=O)[C@H](C)C(=O)[C@H](C)[C@@H](O[C@@H]2O[C@H](C)C[C@H](N(C)C)[C@H]2O)[C@@](C)(OC)C[C@@H](C)C(=O)[C@H](C)[C@H]2N(CCCSc3ccccn3)C(=O)O[C@]12C | 0.125 (≈ 0.164 µM) | > 16 | 0.125 (≈ 0.164 µM) | > 16 | 0.125 (≈ 0.164 µM) | 0.125 (≈ 0.164 µM) | 0.016 (≈ 0.0209 µM) | 0.016 (≈ 0.0209 µM) | 0.016 (≈ 0.0209 µM) | 8 (≈ 10.5 µM) | 8 (≈ 10.5 µM) | 4 (≈ 5.24 µM) | 8 (≈ 10.5 µM) |  |  |  |  | 
10 | CC[C@H]1OC(=O)[C@H](C)C(=O)[C@H](C)[C@@H](O[C@@H]2O[C@H](C)C[C@H](N(C)C)[C@H]2O)[C@@](C)(OC)C[C@@H](C)C(=O)[C@H](C)[C@H]2N(CCCSc3nnc(C)s3)C(=O)O[C@]12C | 0.25 (≈ 0.318 µM) | > 32 | 0.125 (≈ 0.159 µM) | > 32 | 2 (≈ 2.55 µM) | 0.125 (≈ 0.159 µM) | ≤ 0.016 | 0.031 (≈ 0.0395 µM) | ≤ 0.016 | 2 (≈ 2.55 µM) | 2 (≈ 2.55 µM) | 2 (≈ 2.55 µM) | 2 (≈ 2.55 µM) | ≤ 0.016 | > 32 | 1 (≈ 1.27 µM) | 16 (≈ 20.4 µM) | 0.125 (≈ 0.159 µM)
11 | CC[C@H]1OC(=O)[C@H](C)C(=O)[C@H](C)[C@@H](O[C@@H]2O[C@H](C)C[C@H](N(C)C)[C@H]2O)[C@@](C)(OC)C[C@@H](C)C(=O)[C@H](C)[C@H]2N(CCCSc3nc4ccccc4[nH]3)C(=O)O[C@]12C | 0.125 (≈ 0.156 µM) | > 16 | 0.062 (≈ 0.0772 µM) | > 16 | 0.062 (≈ 0.0772 µM) | 0.125 (≈ 0.156 µM) | 0.016 (≈ 0.0199 µM) | 0.016 (≈ 0.0199 µM) | 0.016 (≈ 0.0199 µM) | 4 (≈ 4.98 µM) | 2 (≈ 2.49 µM) | 2 (≈ 2.49 µM) | 2 (≈ 2.49 µM) |  |  |  |  | 
